# In the RNAGym collection of RNA variant scans (doi:10.1038/nmeth.2970):
# B1: GFP aptamer (parent)
# chain: GCUUCUGGACUGCGAUGGGAGCACGAAACGUCGUGGCGCAAUUGGGUGGGGAAAGUCCUUAAAAGAGGGCCACCACAGAAGC
# Variants of: B1
# Test: HiTS-RAP
# Settings: with EGFP
# In short: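 Aptamer DNA templates carrying a T7 promoter and ter site were sequenced on an Illumina GAIIx flowcell, then transcribed in situ by T7 RNA polymerase and halted by GST-Tus (30 minutes, 37°C). Clusters were imaged after 30-minute room-temperature equilibration with EGFP-mOrange at 0.04 nM to 625 nM in fivefold steps. Intensities were decay-corrected, normalised to sequencing intensity and averaged per sequence. Kd came from weighted Hill fits per lane, geometrically averaged over three lanes, with non-rising sequences set to 125 nM.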
row,Variant,Kd [nM]
1,C10U C29U,3.83
2,C10U C32U,6.54
3,C10U C37U,14.3
4,C10U C73U,5.31
5,C10U G14A,6.22
6,C10U G33A,29.6
7,C10U U34C,4.37
8,C10U U47C,1.58
9,U11A,4.13
10,U11C,24.2
11,U11C A27G,3.8
12,U11C A28G,15.9
13,U11C A40G,4.63
14,U11C A77G,9.02
15,U11C C73U,44.7
16,U11C U31C,14.2
17,U11G,3.81
18,G12A,22.4
19,G12C,30.6
20,G12U,18.9
21,C13A,14.6
22,C13G,6.37
23,C13U,4.53
24,C13U A26G,2.37

row,Variant,Kd [nM]
1,C13U A27G,7.37
2,C13U A28G,3.77
3,C13U A40G,3
4,C13U A41G,10
5,C13U C58U,0.942
6,C13U C70U,2.02
7,C13U C74U,17.4
8,C13U U34C,36.2
9,C13U U42C,3.54
10,C13U U43C,8.72
11,G14A,7.34
12,G14A A26G,7.76
13,G14A A28G,4.8
14,G14A C32U,15.4
15,G14C,25.1
16,G14U,4.92
17,A15C,66.2
18,A15G,4.76
19,A15G A27G,5.3
20,A15G A28G,3.9
21,A15G G25A,2.42
22,A15U,10.3
23,U16A,5.38
24,U16C,6.81

row,Variant,Kd [nM]
1,U16C A28G,4.74
2,U16C U59C,7.5
3,U16G,2.69
4,G17A,≥ 125
5,G17C,≥ 125
6,G17U,5.8
7,G18A,≥ 125
8,G18C,≥ 125
9,G18U,≥ 125
10,G19A,48.3
11,G19C,≥ 125
12,G19U,≥ 125
13,A20C,≥ 125
14,A20G,8.28
15,A20G A23G,1.51
16,A20G A26G,7.96
17,A20G A27G,4.69
18,A20G A28G,15.5
19,A20G A41G,19.6
20,A20G A62G,13.1
21,A20G A79G,37.9
22,A20G C58U,11.5
23,A20G G25A,10.8
24,A20G G30A,30.3

row,Variant,Kd [nM]
1,A20G G33A,49
2,A20G G44A,13
3,A20G U31C,35.3
4,A20G U60A,7.33
5,A20U,≥ 125
6,G21A,≥ 125
7,G21C,5.13
8,G21U,6
9,C22A,13.8
10,C22G,29.1
11,C22U,9.58
12,C22U A27G,9.49
13,C22U A28G,10.1
14,C22U A41G,21.2
15,C22U C58U,12.7
16,C22U G68A,18
17,C22U U43C,2.31
18,A23C,13.2
19,A23G,5.87
20,A23G A26G,35.8
21,A23G A27G,5.79
22,A23G C74U,2.27
23,A23G U31C,3.06
24,A23G U34C,1.23

row,Variant,Kd [nM]
1,A23U,11.2
2,C24A,10.6
3,C24G,13.2
4,C24U,4.82
5,C24U A27G,7.09
6,C24U A28G,2.43
7,C24U A41G,11.7
8,C24U C37U,6.91
9,C24U C58U,2.39
10,C24U G33A,5.72
11,C24U G68A,54.1
12,G25A,5
13,G25A A26G,6.06
14,G25A A27G,5.68
15,G25A A28G,5.89
16,G25A A77G,3.54
17,G25A C32U,13.6
18,G25A C58U,2.17
19,G25A C74U,4.63
20,G25A G33A,11.9
21,G25A U31C,3.75
22,G25A U43C,2.24
23,G25C,7
24,G25U,3.87

row,Variant,Kd [nM]
1,A26C,4.53
2,A26G,4.22
3,A26G A27G,2.12
4,A26G A41G,2.97
5,A26G A77G,3.88
6,A26G C32U,5.01
7,A26G C70U,0.997
8,A26G C73U,5.43
9,A26G U31C,3.77
10,A26U,4.33
11,A27C,4.47
12,A27G,4.28
13,A27G A28G,4.44
14,A27G A40G,2.81
15,A27G A75G,5.08
16,A27G A77G,4.47
17,A27G A79G,2.94
18,A27G C32U,3.03
19,A27G C37U,3.28
20,A27G C58U,0.55
21,A27G C70U,17
22,A27G C71U,17.8
23,A27G C73U,10.5
24,A27G C74U,3.31

row,Variant,Kd [nM]
1,A27G G30A,2.45
2,A27G G33A,5.11
3,A27G G46A,12.7
4,A27G G68A,17.3
5,A27G U31C,4.55
6,A27G U34C,9.07
7,A27G U43C,4.45
8,A27U,3.98
9,A28C,6.92
10,A28G,4.55
11,A28G A41G,2.01
12,A28G A77G,2.55
13,A28G A79G,3.44
14,A28G C37U,7.93
15,A28G C58U,1.28
16,A28G G44A,4.96
17,A28G G46A,14.2
18,A28G G68A,32.8
19,A28G U31C,5.74
20,A28G U42C,6.79
21,A28G U47A,3.89
22,A28G U47C,1.08
23,A28G U60C,13.9
